Source: ChEMBL document CHEMBL1122079, “Tryptophan analogues. 1. Synthesis and antihypertensive activity of positional isomers” (1982)

Experiments:
[1] = tested on: Rattus norvegicus; assay: Antihypertensive activity in renal hypertensive rats 6 hr after oral administration (10 mg/Kg); assay type: functional
Outline: (§1)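 Renal hypertensive rats (5 or 10 per group), 10 mg/kg given orally. Systolic pressure measured indirectly by tail occluding cuff with pulse sensor, once before dosing as control and again at 1, 2, 4, 6 and 8 h. Values are changes in mean systolic pressure from control (mmHg). Significance of control vs posttreatment assessed by Wilcoxon's signed rank test (p < 0.05).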

[2] = tested on: Rattus norvegicus; assay: Antihypertensive activity in renal hypertensive rats 2 hr after oral administration (10 mg/Kg); assay type: functional; outline: as §1
[3] = tested on: Rattus norvegicus; assay: Antihypertensive activity in renal hypertensive rats 8 hr after oral administration (10 mg/Kg); assay type: functional; outline: as §1
[4] = tested on: Rattus norvegicus; assay: Antihypertensive activity in renal hypertensive rats 4 hr after oral administration (10 mg/Kg); assay type: functional; outline: as §1
[5] = tested on: Rattus norvegicus; assay: Antihypertensive activity in renal hypertensive rats 1 hr after oral administration (10 mg/Kg); assay type: functional; outline: as §1
[6] = tested on: Felis catus; assay: Control blood pressure in normotensive anesthetized cat at dose 10 mg/Kg iv
[7] = tested on: Felis catus; assay: Change in blood pressure in normotensive anesthetized cat.; assay type: functional
Outline: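 Normotensive cats of either sex (2-4 kg) anesthetized with α-chloralose (80 mg/kg iv). Trachea, femoral artery and jugular vein cannulated. Compound given iv at 10 mg/kg, with 1 mg/kg iv used in one case. Mean blood pressure recorded by pressure transducer before and 30 min after dosing, reported as decrease in mmHg.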

| SMILES | BP [1] [mmHg] | BP [2] [mmHg] | BP [3] [mmHg] | BP [4] [mmHg] | BP [5] [mmHg] | control BP [6] [mmHg] | BP [7] [mmHg] |
| --- | --- | --- | --- | --- | --- | --- | --- |
| COC(=O)C(CN)c1c[nH]c2cc(OC)c(OC)cc12.Cl (stereo not drawn) | -7 | -2 | -2 | -4 | -15 | 160 | -16 |
| CCOC(=O)C(CN)c1c[nH]c2ccc(Br)cc12.Cl (stereo not drawn) | -3 | -7 | 1 | -2 | -3 | 143 | -18 |
| COC(=O)C(CN)c1c[nH]c2ccc(F)cc12.Cl (stereo not drawn) | -4 | -18 | 1 | -9 | -28 | 133 | -30 |
| COC(=O)C(CN(C)C)c1c[nH]c2ccccc12 (stereo not drawn) | 11 | 0 | 1 | 2 | -2 | 145 | -35 |
| NCC(CC(=O)O)c1c[nH]c2ccccc12 (stereo not drawn) | -14 | -3 | 1 | -3 | -11 | 152 | -11 |
| COc1ccc2[nH]cc(C(CN)c3nnn[nH]3)c2c1 (stereo not drawn) | 3 | 5 | 13 | -2 | -2 | 167 | -4 |
| NCC(CC(=O)O)c1c[nH]c2cc(Cl)ccc12 (stereo not drawn) | -9 | 5 | -2 | -9 | 2 | 160 | 5 |
| CCOC(=O)NCC(c1nnn[nH]1)c1c[nH]c2ccc(OC)cc12 (stereo not drawn) | 2 | 2 | 0 | 0 | -2 | 160 | 5 |
| CCOC(=O)C(CNC(C)=O)c1cn(C(=O)OCC)c2ccccc12 (stereo not drawn) | -22 | -3 | -18 | -18 | -3 | 135 | -49 |
| COC(=O)C(CN)c1c[nH]c2cccc(Cl)c12.Cl (stereo not drawn) | -9 | -9 | -8 | -20 | -7 | 131 | -10 |
| CCOC(=O)C(C)(N)Cc1c[nH]c2ccc(O)cc12 (stereo not drawn) | 22 | -7 | 6 | 14 | -2 | 142 | 9 |
| CCOC(=O)CC(c1nnn[nH]1)c1c[nH]c2cccc(Cl)c12 (stereo not drawn) | -2 | -12 | 4 | -5 | -4 | 135 | -35 |
| COC(=O)C(CN)c1c[nH]c2ccc(OC)cc12.Cl (stereo not drawn) [INDORENATE HYDROCHLORIDE] | -10 | -71 | 2 | -38 | -85 | 162 | -82 |
| N[C@@H](Cc1c[nH]c2ccccc12)C(=O)O [TRYPTOPHAN] | -4 | -9 | 0 | -15 | -12 | 165 | -22 |
